Source: PubChem BioAssay (several laboratories)
rCAG RNA binder: r(CAG) repeat RNA binding; actives 1.3% (n = 370,000); inhibition, % at 3 µM; TO-PRO-1 dye displacement fluorescence;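 active = inhibition above the plate cutoff, the mean of all test compounds on that plate plus 3 SD, cut at about 35% in these data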;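 note: 0% = DMSO alone and 100% = 100 µM mitoxantrone as full dye displacement; higher means more dye released from RNA so lower well fluorescence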
NR2E3 ag-1: human photoreceptor-specific nuclear receptor agonism; inhibition of corepressor binding, % at 3.98 µM; CHO-S Gal4-NCOR/VP16-NR2E3 two-hybrid, luciferase; Q9Y5X4; AID 602229; actives 0.35% (n = 360,000);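 active = inhibition above the mean of all tested compounds plus 3 SD, cut at about 70% in these data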;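 note: 0% = DMSO with NR2E3 transfected cells and 100% = cells lacking NR2E3 construct; higher means lower luciferase signal from less NR2E3 corepressor binding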
Target sequence (Q9Y5X4 whole entry, looked up, the tested form may be a part): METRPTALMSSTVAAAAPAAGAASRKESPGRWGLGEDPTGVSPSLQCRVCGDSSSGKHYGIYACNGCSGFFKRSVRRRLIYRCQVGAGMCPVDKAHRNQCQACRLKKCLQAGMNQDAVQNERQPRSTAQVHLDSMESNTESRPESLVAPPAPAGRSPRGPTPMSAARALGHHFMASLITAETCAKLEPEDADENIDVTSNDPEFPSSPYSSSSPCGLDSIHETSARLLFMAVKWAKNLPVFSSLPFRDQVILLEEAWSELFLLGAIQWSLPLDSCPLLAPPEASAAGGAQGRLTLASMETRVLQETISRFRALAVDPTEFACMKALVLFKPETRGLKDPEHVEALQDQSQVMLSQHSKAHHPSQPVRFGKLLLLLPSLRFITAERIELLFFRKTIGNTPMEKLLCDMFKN
NR2E3 ag-2: agonists of human nuclear receptor NR2E3 | actives 0.12% (n = 320,000) | GST-NR2E3/biotin-RetCOR TR-FRET, 1536-well | Q9Y5X4 | AID 2300 | inhibition of corepressor binding, % at 4.78 µM;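 active = percent inhibition above the cutoff of mean plus 3 SD of all tested compounds, set per screening campaign, cut at about 20% in these data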;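 note: 0% = DMSO wells and 100% = biotin wells as full block of FRET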
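Material – GST-tagged NR2E3 plus biotinylated RetCOR corepressor · Quantity – NR2E3 fusion 1.35 nM · Times – 5 h incubation at 4 °C · Medium – pH 7.5 Tris-based buffer · Technique – TR-FRET, Eu(K)-anti-GST donor, streptavidin-D2 acceptor, ex 340, em 617/671 nm · Benchmarks – high control biotin, low control 0.6% DMSO · Format – 1536-well plates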
Rev-erbA mod: modulates human Rev-erb alpha binding to DNA. actives 0.79% (n = 370,000). P20393. activity, % at 10 µM. Rev-erbα–FITC-DNA binding, fluorescence polarization, 90 min;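 active = activity above about 14%, limit read from the data; passing the limit was not always enough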;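 note: 0% = DMSO wells with 35 nM protein and 100% = DMSO wells with 750 nM protein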
PG9 binder: PG9 antibody binding by small molecule | TR-FRET gp120-PG9 antibody binding | inhibition, % at 6.7 µM | actives 0.43% (n = 360,000); in the data active = inhibition above about 8.5%
An asterisk follows results filed as active; · = no result shown; ! = not active in a repeat. Compounds with a hit are over-represented: about 2.6% of the library has one in this group of screens.

SMILES | rCAG RNA binder | NR2E3 ag-1 | NR2E3 ag-2 | Rev-erbA mod | PG9 binder
COc1cccc(NC(=O)C2(C)CCN2Cc2ccc3ccccc3c2)c1 (stereo not given) | 0 | 17 | · | 3 | -1
Cc1ccc(-c2nc3cccnc3s2)cc1NS(=O)(=O)c1cccs1 | 26 | -11 | 5 | -1 | 3
O=C1NC(=Nc2ccc3ccccc3c2)S/C1=C/c1ccco1 | 44* | -56 | -3 | -8 | 0
COC(=O)c1ccc(Nc2cc(C)nc(-c3ccccc3O)n2)cc1 | 4 | -20 | 1 | 25 | 45*
CC(C)C[C@H]1CNC(=O)C(=O)N1CC1CCN(CCc2ccc(-c3ccccc3)cc2)CC1 | -2 | 10 | · | 1 | 1
CC(=O)Nc1cccc(NC(=O)c2ccccc2Cl)c1 | 4 | 16 | · | 0 | 1
COc1ccc(C(=O)c2nccc3cc(OC)c(OC)cc23)cc1OC | · | 1 | 20* | · | ·
Cc1ccc(Cl)cc1NC1=C/C(=N\S(=O)(=O)c2cccs2)c2ccccc2C1=O | 9 | 79*! | 9 | 3 | -2
Cc1ccc(NC2=C/C(=N\S(=O)(=O)c3cccs3)c3ccccc3C2=O)c(C)c1 | · | 108* | 7 | · | ·
O=C(NC(=S)Nc1ccc(CN2CCCCC2)cc1)c1cccc(OCc2ccccc2)c1 | -4 | -12 | 0 | 3 | 0
COc1ccccc1Nc1ccc2c(O)cc(S(=O)(=O)O)cc2c1 | 74* | -33 | · | -35 | -2
COC(=O)CSc1nc(-c2ccccc2)cc(-c2ccco2)c1C#N | 9 | -23 | 1 | 5 | -1
CCCCNS(=O)(=O)c1ccc2nc(SCC(=O)Nc3sccc3C#N)[nH]c2c1 | 38* | -6 | 2 | 1 | -2
O=S(=O)(Nc1nc2ccccc2nc1N1CCc2ccccc2C1)c1ccc(Br)cc1 | 13 | -142 | 2 | 4 | 2
CCOC(=O)c1ccc(-n2[nH]c(-c3ccccc3)cc2=O)cc1 | 49* | 1 | 0 | -7 | -2
NC(=O)C1CCCN(C(=O)CCC(=O)c2cccs2)C1 (stereo not given) | 3 | -14 | · | -10 | -1
CC(C)CC1=C/C(=C/c2ccc(-c3ccccc3)o2)C(=O)O1 | 44* | -14 | 0 | 0 | 1
Cc1ccc(S(=O)(=O)N2[C@@H](c3ccccc3F)C(C(=O)O)=CC[C@H]2c2ccc(Cl)c(Cl)c2)cc1 | 74* | 22 | 3 | 2 | 2
Cc1cc(NS(=O)(=O)c2ccc(NC(=S)NC(=O)c3ccc(Cl)cc3Cl)cc2)no1 | 65* | 21 | 2 | 0 | -2
CCCN(Cc1nnc(-c2cccs2)o1)C(=O)c1cccc(S(=O)(=O)N2CCOCC2)c1 | -3 | -22 | 0 | 5 | 1
Cc1ccc(NC(=O)CN2C(=O)N/C(=C/c3cccn3-c3ccc(C(=O)O)cc3)C2=O)cc1 | 56* | -5 | 13 | -29 | -5
Cc1ccc(S(=O)(=O)NNC(=O)c2cc3cc4ccccc4nc3s2)cc1 | 36* | -12 | 4 | 2 | -1
O=c1[nH]c(SCc2n[nH]c(=S)n2-c2ccccc2)nc2ccccc12 | 4 | -6 | 2 | 3 | 1
CCCCn1nc(NS(=O)(=O)c2cccc3nonc23)c2cc3cccc(C)c3nc21 | 74* | -7 | 3 | -2 | -1
Cc1cc(SCC(=O)N/N=C/c2ccc(O)c(O)c2O)c(C)cc1Br | 55* | -19 | -2 | -3 | 1
SMILES | rCAG RNA binder | NR2E3 ag-1 | NR2E3 ag-2 | Rev-erbA mod | PG9 binder
COc1ccc([C@H]2CC(=O)C=C(c3ccnc4ccc(Cl)cc34)C2)cc1 | 2 | 89* | 2 | -2 | -4
CC1(C)S[C@@H]2[C@H](NC(=O)[C@H](N)c3ccccc3)C(=O)N2[C@H]1C(=O)O | 58*! | -35 | -1 | 8 | 0
COc1ccc(/C=N/S(=O)(=O)c2cccs2)cc1 | -2 | -4 | 0 | -3 | 1
N=C1S/C(=C\c2ccc(-c3cccc(Cl)c3)o2)C(=O)N1c1nccs1 | 15 | 4 | 0 | -32 | -1
C=CC[C@H](CC(=O)OC(C)(C)C)C(=O)OC[C@@H]1CCCN1C(=O)[C@H](CC=C)CC(=O)N[C@H](CO)Cc1ccccc1 | -5 | -1 | · | -1 | -1
CCN(C(=O)CC(C)C)c1nnc(Cn2nnc3ccccc32)s1 | -9 | -4 | 5 | 0 | -1
CCSc1nnc(NC(=O)C2CCCN(C(=O)c3ccc(Cl)cc3)C2)s1 (stereo not given) | 3 | 23 | · | -8 | 1
COc1ccc(NC(=O)C[C@H]2C(=O)N(c3ccc(Br)cc3)C[C@@H]2C)cc1 | 1 | -20 | · | 6 | 1
COc1ccc(-n2nnnc2CNC(=O)C2CC(=O)N(c3ccc(Cl)cc3)C2)cc1 (stereo not given) | 0 | 5 | 0 | -4 | -1
Cc1cc(C)c(S(=O)(=O)Nc2cc(SCC(=O)O)c(O)c3ccccc23)cc1C | · | · | 2 | · | ·
CS(=O)(=O)C1=NN2C(=N)/C(=C\c3ccc(OC(=O)c4ccco4)cc3)C(=O)N=C2S1 | 31 | -4 | -3 | -6 | 0
O=C(Cc1ccccc1F)N1CCN(S(=O)(=O)c2ccc(Cl)cc2)CC1 | 0 | -16 | 2 | 2 | -1
Nc1cc(S(=O)(=O)N2CCCCC2)ccc1N1CCOCC1 | 0 | 12 | 0 | -5 | -1
CCOC(=O)C1=C(CSc2nc3c(cc2C#N)CN(C)CC3)OC(N)=C(C#N)C1c1ccc(F)cc1 (stereo not given) | 50* | -26 | 1 | 2 | -2
COc1ccccc1Nc1nc(-c2cccs2)cs1 | 35* | -23 | 2 | -3 | -2
Nc1ncnc2c1ncn2[C@@H]1O[C@H](CO)C[C@H]1O | 4 | 16 | 2 | -1 | -1
Cc1nc(NC(=O)c2ccco2)sc1-c1csc(Nc2ccc(Cl)cc2Cl)n1 | 48* | -33 | 3 | 4 | 0
O=S(=O)(O)c1cc(O)c2ccc(Nc3ccccc3)cc2c1 | 65* | -5 | · | -36 | 0
Cc1[nH]c(=O)nc(SCc2cccc(Cl)c2)c1C#N | 26 | -2 | 4 | 4 | 0
CCOc1ccc(C(=O)N/N=C/c2ccc(-c3ccc(S(=O)(=O)Nc4ncccn4)cc3)o2)cc1 | 57* | -22 | -2 | 0 | -6
CCOc1cc(/C=C2\NC(=S)N(c3c(C)n(C)n(-c4ccccc4)c3=O)C2=O)ccc1O | -7 | -9 | -4 | 14 | -18
Cc1cccc(CNC(=O)C2CCC(=O)N(CC3CCCCC3)C2)c1 (stereo not given) | -1 | -20 | · | 2 | -1
